Assay results from ChEMBL document CHEMBL1157505, “Design and in vitro characterization of highly sst2-selective somatostatin antagonists suitable for radiotargeting” (J Med Chem, 2008).
Calls of active or inactive are those of the source. No cut-off for these calls is given here.

Legend:
[1] = target: T1, Somatostatin receptor type 2 (Homo sapiens, UniProt P30874); test: Antagonist activity at T7 epitope tagged human cloned sst2 expressed in HEK293 cells assessed as intracellular calcium release upto 10 uM; assay type: functional, cell-based
T1 sequence (P30874 whole entry): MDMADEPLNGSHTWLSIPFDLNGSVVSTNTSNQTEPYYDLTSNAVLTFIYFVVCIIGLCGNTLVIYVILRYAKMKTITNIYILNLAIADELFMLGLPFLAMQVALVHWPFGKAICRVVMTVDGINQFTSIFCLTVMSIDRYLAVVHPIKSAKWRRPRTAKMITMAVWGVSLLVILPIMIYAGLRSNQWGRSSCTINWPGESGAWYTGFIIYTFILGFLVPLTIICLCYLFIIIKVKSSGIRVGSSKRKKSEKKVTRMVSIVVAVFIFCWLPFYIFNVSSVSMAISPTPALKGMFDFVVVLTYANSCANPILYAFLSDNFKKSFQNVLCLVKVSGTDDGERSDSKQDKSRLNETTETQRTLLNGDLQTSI
How it was run: (§1)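 HEK-sst2 cells seeded on poly-D-lysine, cultured 1 day, loaded with Fluo-4NW dye (assay buffer HBSS/20 mM HEPES, 2.5 mM probenecid) 30 min 37 °C plus 30 min RT. Analogues alone up to 10 μM, or [Tyr3]-octreotide with 100-fold excess analogue; fluorescence (ex 485/em 520 nm) recorded 60 s at RT; percentage of ionomycin (25 μM) maximum over baseline; ≥3 experiments in triplicate.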

[2] = target: T1, Somatostatin receptor type 2; test: Antagonist activity at T7 epitope tagged human cloned sst2 expressed in HEK293 cells assessed as [Tyr3]octreotide-induced intracellular calcium release upto 10 uM; assay type: functional, cell-based; how it was run: as §1
[3] = target: T1, Somatostatin receptor type 2; test: Antagonist activity at T7 epitope tagged human cloned sst2 receptor expressed in HEK293 cells assessed as inhibition of [Tyr3]octreotide-induced receptor internalization upto 10 uM by immunofluorescence-based assay; assay type: functional, cell-based
How it was run: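 Immunofluorescence microscopy with sst2-specific antibody R2-88 on HEK-sst2 cells treated 30 min with vehicle, 100 nM [Tyr3]-octreotide, 100 nM [Tyr3]-octreotide plus 100-fold excess (10 μM) analogue, or analogue alone at 10 μM; internalization scored as punctate perinuclear staining.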

[4] = target: T1, Somatostatin receptor type 2; test: Antagonist activity at T7 epitope tagged human cloned sst2 receptor expressed in HEK293 cells assessed as inhibition of [Tyr3]octreotide-induced receptor internalization upto 10 uM; assay type: functional, cell-based
How it was run: (§2)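 Surface T7-tagged sst2 on HEK-sst2 cells labelled with anti-T7 antibody 2 h RT in DMEM-LH, then cells exposed 30 min at 37 °C to analogue (alone up to 10 μM or with [Tyr3]-octreotide), fixed in 3% paraformaldehyde, probed with HRP anti-mouse IgG, ABTS read at OD405; surface receptor as % of untreated; mean ± SEM, three experiments in duplicate.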

[5] = target: T1, Somatostatin receptor type 2; test: Antagonist activity at T7 epitope tagged human cloned sst2 receptor expressed in HEK293 cells assessed as inhibition of receptor internalization upto 10 uM by ELISA; assay type: functional, cell-based; how it was run: as §2
[6] = target: T1, Somatostatin receptor type 2; test: Displacement of [125I][LTT]SRIF28 from human cloned sst2 receptor by autoradiography
[7] = target: Somatostatin receptor type 1 (Homo sapiens, UniProt P30872); test: Displacement of [125I][LTT]SRIF28 from human cloned sst1 receptor by autoradiography
Chain of Somatostatin receptor type 1 (P30872 whole entry): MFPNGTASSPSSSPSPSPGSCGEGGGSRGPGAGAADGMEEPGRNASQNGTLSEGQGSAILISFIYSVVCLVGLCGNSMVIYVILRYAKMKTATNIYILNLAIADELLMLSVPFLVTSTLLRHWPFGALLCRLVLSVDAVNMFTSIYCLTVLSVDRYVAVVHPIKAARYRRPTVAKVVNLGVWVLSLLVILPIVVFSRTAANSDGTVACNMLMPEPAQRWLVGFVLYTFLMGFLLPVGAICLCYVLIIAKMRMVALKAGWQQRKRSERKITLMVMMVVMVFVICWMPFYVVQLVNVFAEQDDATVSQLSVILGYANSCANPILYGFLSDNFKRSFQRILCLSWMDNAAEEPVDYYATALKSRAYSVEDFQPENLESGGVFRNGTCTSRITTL

[8] = target: Somatostatin receptor type 5 (Homo sapiens, UniProt P35346); test: Displacement of [125I][LTT]SRIF28 from human cloned sst5 receptor by autoradiography
Chain of Somatostatin receptor type 5 (P35346 whole entry): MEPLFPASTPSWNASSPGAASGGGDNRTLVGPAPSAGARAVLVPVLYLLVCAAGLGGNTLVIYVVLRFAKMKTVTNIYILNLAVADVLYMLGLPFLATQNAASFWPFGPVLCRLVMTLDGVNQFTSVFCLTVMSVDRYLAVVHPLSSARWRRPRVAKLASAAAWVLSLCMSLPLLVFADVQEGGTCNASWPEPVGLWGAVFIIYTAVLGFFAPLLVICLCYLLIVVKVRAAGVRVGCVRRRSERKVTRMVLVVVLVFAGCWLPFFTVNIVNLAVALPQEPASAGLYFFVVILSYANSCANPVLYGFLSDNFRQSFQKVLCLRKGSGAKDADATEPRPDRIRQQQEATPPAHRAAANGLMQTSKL

[9] = target: Somatostatin receptor type 3 (Homo sapiens, UniProt P32745); test: Displacement of [125I][LTT]SRIF28 from human cloned sst3 receptor by autoradiography
Chain of Somatostatin receptor type 3 (P32745 whole entry): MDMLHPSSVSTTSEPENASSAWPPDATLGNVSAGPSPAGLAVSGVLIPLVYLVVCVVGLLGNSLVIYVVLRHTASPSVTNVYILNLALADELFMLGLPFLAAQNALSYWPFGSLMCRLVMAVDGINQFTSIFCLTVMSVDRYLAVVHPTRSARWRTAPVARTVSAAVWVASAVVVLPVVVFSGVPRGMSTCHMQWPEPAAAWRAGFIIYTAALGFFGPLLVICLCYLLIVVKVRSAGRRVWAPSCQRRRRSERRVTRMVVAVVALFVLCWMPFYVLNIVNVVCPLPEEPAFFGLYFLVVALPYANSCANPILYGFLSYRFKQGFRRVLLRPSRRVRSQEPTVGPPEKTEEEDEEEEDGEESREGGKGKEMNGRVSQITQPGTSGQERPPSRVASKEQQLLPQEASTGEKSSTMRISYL

[10] = target: Somatostatin receptor type 4 (Homo sapiens, UniProt P31391); test: Displacement of [125I][LTT]SRIF28 from human cloned sst4 receptor by autoradiography
Chain of Somatostatin receptor type 4 (P31391 whole entry): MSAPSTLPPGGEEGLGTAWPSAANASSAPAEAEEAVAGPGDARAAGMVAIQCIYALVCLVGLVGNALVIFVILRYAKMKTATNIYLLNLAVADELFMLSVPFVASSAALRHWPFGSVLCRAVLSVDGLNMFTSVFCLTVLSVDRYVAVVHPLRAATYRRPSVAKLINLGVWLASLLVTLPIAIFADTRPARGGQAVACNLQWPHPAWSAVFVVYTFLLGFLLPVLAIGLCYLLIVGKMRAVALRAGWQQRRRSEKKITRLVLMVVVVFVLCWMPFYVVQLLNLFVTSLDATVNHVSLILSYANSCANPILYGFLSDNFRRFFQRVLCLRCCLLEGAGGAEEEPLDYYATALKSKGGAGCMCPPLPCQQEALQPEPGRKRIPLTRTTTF

SMILES	Activity [1]	Activity [2]	Activity [3]	Activity [4]	Activity [5]	IC50 [6]	IC50 [7]	IC50 [8]	IC50 [9]	IC50 [10]
C[C@@H](O)[C@@H]1NC(=O)[C@H](CCCCN)NC(=O)[C@@H](Cc2ccc(NC(N)=O)cc2)NC(=O)[C@H](Cc2ccc(O)cc2)NC(=O)[C@H](NC(=O)[C@@H](Cc2ccc([N+](=O)[O-])cc2)NC(=O)CN2CCN(CC(=O)O)CCN(CC(=O)O)CCN(CC(=O)O)CC2)CSSC[C@@H](C(=O)N[C@H](Cc2ccc(O)cc2)C(N)=O)NC1=O	inactive	Active	Active	Active	–	–	–	–	–	–
C[C@@H](O)[C@@H]1NC(=O)[C@H](CCCCN)NC(=O)[C@@H](Cc2c[nH]c3ccccc23)NC(=O)[C@H](Cc2ccc(O)c(I)c2)NC(=O)[C@H](NC(=O)[C@@H](Cc2ccc([N+](=O)[O-])cc2)NC(=O)CN2CCN(CC(=O)O)CCN(CC(=O)O)CCN(CC(=O)O)CC2)CSSC[C@@H](C(=O)N[C@H](Cc2ccc(O)cc2)C(N)=O)NC1=O	inactive	Active	Active	Active	inactive	–	–	–	–	–
C[C@@H](O)[C@@H]1NC(=O)[C@H](CCCCN)NC(=O)[C@@H](Cc2ccc(NC(N)=O)cc2)NC(=O)[C@H](Cc2ccc(NC(=O)[C@@H]3CC(=O)NC(=O)N3)cc2)NC(=O)[C@H](NC(=O)[C@@H](N)Cc2ccc([N+](=O)[O-])cc2)CSSC[C@@H](C(=O)N[C@@H](Cc2ccc3ccccc3c2)C(N)=O)NC1=O	–	–	–	–	–	2.7 nM	> 1000 nM	> 1000 nM	451 nM	> 1000 nM
C[C@@H](O)[C@@H]1NC(=O)[C@H](CCCCN)NC(=O)[C@@H](Cc2ccc(NC(N)=O)cc2)NC(=O)[C@H](Cc2ccc(NC(=O)[C@@H]3CC(=O)NC(=O)N3)cc2)NC(=O)[C@H](NC(=O)[C@@H](Cc2ccc(Cl)cc2)NC(=O)CN2CCN(CC(=O)O)CCN(CC(=O)O)CCN(CC(=O)O)CC2)CSSC[C@@H](C(=O)N[C@H](Cc2ccc(O)cc2)C(N)=O)NC1=O	inactive	Active	Active	Active	–	–	–	–	–	–
